Source: ChEMBL document CHEMBL4330069, “Boosting the efficacy of anti-MRSA β-lactam antibiotics via an easily accessible, non-cytotoxic and orally bioavailable FtsZ inhibitor” (Eur J Med Chem, 2019)
In brackets after ≈: the same amount, converted by molar mass. Blank lines part the entries; values can stand above or below the molecule they belong to.

How the values were obtained:
[1] = system: L929; test: Cytotoxicity against mouse L929 cells by MTS assay; format: cell-based
Method in brief: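 MTS assay on L929 mouse fibroblasts; IC50 reported as the average of three independent measurements.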

[2] = system: Staphylococcus aureus; test: Antibacterial activity against Staphylococcus aureus ATCC 29213 by broth microdilution assay; format: functional
Method in brief: (§1)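 Broth microdilution per CLSI guidelines; compounds dissolved in DMSO; single agents tested; growth inhibition read by eye; run in duplicate (table footnote states at least triplicates).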

[3] = Selective index, ratio of IC50 for mouse L929 cells to MIC for Staphylococcus aureus ATCC 29213
Method in brief: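 Selectivity index calculated as L929 IC50 (μM) divided by S. aureus MIC (μM).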

[4] = system: Escherichia coli; test: Antibacterial activity against Escherichia coli ATCC 25922 by broth microdilution assay; format: functional; method in brief: as §1
[5] = system: Staphylococcus aureus; test: Antibacterial activity against multidrug-resistant Staphylococcus aureus isolate 3267 by broth microdilution assay; format: functional
Method in brief: (§2)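 Broth microdilution MIC per CLSI guidelines against clinical MRSA isolates, for β-lactams and test compound alone and in combination. Compounds were dissolved in DMSO. Growth was read by eye, in duplicate. FIC index = FIC(compound) + FIC(drug); synergy defined as FIC index ≤0.5.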

[6] = system: Staphylococcus aureus; test: Antibacterial activity against multidrug-resistant Staphylococcus aureus isolate 3589 by broth microdilution assay; format: functional; method in brief: as §2
[7] = system: Staphylococcus aureus; test: Antibacterial activity against multidrug-resistant Staphylococcus aureus isolate 231 by broth microdilution assay; format: functional; method in brief: as §2
[8] = system: Staphylococcus aureus; test: Antibacterial activity against multidrug-resistant Staphylococcus aureus isolate 358 by broth microdilution assay; format: functional; method in brief: as §2
[9] = system: Staphylococcus aureus; test: Antibacterial activity against multidrug-resistant Staphylococcus aureus isolate 3580 by broth microdilution assay; format: functional; method in brief: as §2
[10] = system: Staphylococcus aureus; test: Antibacterial activity against multidrug-resistant Staphylococcus aureus isolate 2973 by broth microdilution assay; format: functional; method in brief: as §2
[11] = system: Staphylococcus aureus; test: Antibacterial activity against multidrug-resistant Staphylococcus aureus isolate 256 by broth microdilution assay; format: functional; method in brief: as §2
[12] = system: Staphylococcus aureus; test: Antibacterial activity against multidrug-resistant Staphylococcus aureus isolate 1344 by broth microdilution assay; format: functional; method in brief: as §2
[13] = system: Staphylococcus aureus; test: Antibacterial activity against multidrug-resistant Staphylococcus aureus isolate 254 by broth microdilution assay; format: functional; method in brief: as §2
[14] = system: Staphylococcus aureus; test: Antibacterial activity against multidrug-resistant Staphylococcus aureus isolate 417 by broth microdilution assay; format: functional; method in brief: as §2
[15] = system: Staphylococcus aureus; test: Antibacterial activity against multidrug-resistant Staphylococcus aureus isolate 2919 by broth microdilution assay; format: functional; method in brief: as §2
[16] = system: Staphylococcus aureus; test: Antibacterial activity against multidrug-resistant Staphylococcus aureus isolate 1136 by broth microdilution assay; format: functional; method in brief: as §2
[17] = system: Staphylococcus aureus; test: Antibacterial activity against multidrug-resistant Staphylococcus aureus isolate 2224 by broth microdilution assay; format: functional; method in brief: as §2
[18] = system: Staphylococcus aureus; test: Antibacterial activity against multidrug-resistant Staphylococcus aureus isolate 2490 by broth microdilution assay; format: functional; method in brief: as §2
[19] = system: Staphylococcus aureus; test: Antibacterial activity against multidrug-resistant Staphylococcus aureus isolate 2901 by broth microdilution assay; format: functional; method in brief: as §2
[20] = system: Staphylococcus aureus; test: Antibacterial activity against multidrug-resistant Staphylococcus aureus isolate 1749 by broth microdilution assay; format: functional; method in brief: as §2
[21] = system: Staphylococcus aureus; test: Antibacterial activity against multidrug-resistant Staphylococcus aureus isolate 1717 by broth microdilution assay; format: functional; method in brief: as §2
[22] = system: Staphylococcus aureus; test: Antibacterial activity against multidrug-resistant Staphylococcus aureus isolate 200 by broth microdilution assay; format: functional; method in brief: as §2
[23] = system: Staphylococcus aureus; test: Antibacterial activity against multidrug-resistant Staphylococcus aureus isolate 2516 by broth microdilution assay; format: functional; method in brief: as §2
[24] = system: Staphylococcus aureus; test: Antibacterial activity against multidrug-resistant Staphylococcus aureus isolate 774 by broth microdilution assay; format: functional; method in brief: as §2
[25] = system: Staphylococcus aureus; test: Antibacterial activity against multidrug-resistant Staphylococcus aureus isolate 1449 by broth microdilution assay; format: functional; method in brief: as §2
[26] = system: Staphylococcus aureus; test: Antibacterial activity against multidrug-resistant Staphylococcus aureus isolate 3332 by broth microdilution assay; format: functional; method in brief: as §2
[27] = system: Staphylococcus aureus; test: Antibacterial activity against multidrug-resistant Staphylococcus aureus isolate 1402 by broth microdilution assay; format: functional; method in brief: as §2
[28] = system: Staphylococcus aureus; test: Antibacterial activity against multidrug-resistant Staphylococcus aureus isolate 2728 by broth microdilution assay; format: functional; method in brief: as §2
[29] = system: Staphylococcus aureus; test: Antibacterial activity against multidrug-resistant Staphylococcus aureus isolate 2895 by broth microdilution assay; format: functional; method in brief: as §2
[30] = system: Staphylococcus aureus; test: Antibacterial activity against multidrug-resistant Staphylococcus aureus isolate 3411 by broth microdilution assay; format: functional; method in brief: as §2
[31] = system: Staphylococcus aureus; test: Antibacterial activity against multidrug-resistant Staphylococcus aureus isolate 757 by broth microdilution assay; format: functional; method in brief: as §2
[32] = system: Staphylococcus aureus; test: Antibacterial activity against multidrug-resistant Staphylococcus aureus isolate 85 by broth microdilution assay; format: functional; method in brief: as §2

Structure (SMILES): CCCCCCCC(C)Nc1ccc(F)c(C(N)=O)c1F (centres undefined)
IC50 [1]: > 100 µM | MIC [2]: 13 µM (≈ 3.88 µg/mL) | Selectivity Index [3]: >8 | MIC [4]: > 64 µg/mL

Structure (SMILES): CC1(C)S[C@@H]2[C@H](NC(=O)[C@H](N)c3ccc(O)cc3)C(=O)N2[C@H]1C(=O)O [AMOXICILLIN]
MIC [5]: 8 µg/mL (≈ 21.9 µM) | MIC [6]: 128 µg/mL (≈ 350 µM) | MIC [7]: 256 µg/mL (≈ 701 µM) | MIC [8]: 256 µg/mL (≈ 701 µM) | MIC [9]: 256 µg/mL (≈ 701 µM) | MIC [10]: 512 µg/mL (≈ 1400 µM) | MIC [11]: 256 µg/mL (≈ 701 µM) | MIC [12]: 128 µg/mL (≈ 350 µM) | MIC [13]: 128 µg/mL (≈ 350 µM) | MIC [14]: 512 µg/mL (≈ 1400 µM) | MIC [15]: 1020 µg/mL (≈ 2800 µM) | MIC [16]: 512 µg/mL (≈ 1400 µM) | MIC [17]: 512 µg/mL (≈ 1400 µM) | MIC [18]: 128 µg/mL (≈ 350 µM) | MIC [19]: 512 µg/mL (≈ 1400 µM) | MIC [20]: 64 µg/mL (≈ 175 µM) | MIC [21]: 32 µg/mL (≈ 87.6 µM) | MIC [22]: 512 µg/mL (≈ 1400 µM) | MIC [23]: 64 µg/mL (≈ 175 µM) | MIC [24]: 512 µg/mL (≈ 1400 µM) | MIC [25]: 2 µg/mL (≈ 5.47 µM) | MIC [26]: 64 µg/mL (≈ 175 µM) | MIC [27]: 256 µg/mL (≈ 701 µM) | MIC [28]: 512 µg/mL (≈ 1400 µM) | MIC [29]: 256 µg/mL (≈ 701 µM) | MIC [30]: 256 µg/mL (≈ 701 µM) | MIC [31]: 8 µg/mL (≈ 21.9 µM) | MIC [32]: 256 µg/mL (≈ 701 µM)

Structure (SMILES): C[C@@H](O)[C@H]1C(=O)N2C(C(=O)O)=C(S[C@@H]3CN[C@H](C(=O)N(C)C)C3)[C@H](C)[C@H]12 [MEROPENEM]
MIC [5]: 2 µg/mL (≈ 5.22 µM) | MIC [6]: 4 µg/mL (≈ 10.4 µM) | MIC [7]: 32 µg/mL (≈ 83.4 µM) | MIC [8]: 0.13 µg/mL (≈ 0.339 µM) | MIC [9]: 8 µg/mL (≈ 20.9 µM) | MIC [10]: 1 µg/mL (≈ 2.61 µM) | MIC [11]: 2 µg/mL (≈ 5.22 µM) | MIC [12]: 16 µg/mL (≈ 41.7 µM) | MIC [13]: 8 µg/mL (≈ 20.9 µM) | MIC [14]: 64 µg/mL (≈ 167 µM) | MIC [15]: 1 µg/mL (≈ 2.61 µM) | MIC [16]: 2 µg/mL (≈ 5.22 µM) | MIC [17]: 2 µg/mL (≈ 5.22 µM) | MIC [18]: 2 µg/mL (≈ 5.22 µM) | MIC [19]: 1 µg/mL (≈ 2.61 µM) | MIC [20]: 0.5 µg/mL (≈ 1.3 µM) | MIC [21]: 1 µg/mL (≈ 2.61 µM) | MIC [22]: 1 µg/mL (≈ 2.61 µM) | MIC [23]: 16 µg/mL (≈ 41.7 µM) | MIC [24]: 32 µg/mL (≈ 83.4 µM) | MIC [25]: 0.13 µg/mL (≈ 0.339 µM) | MIC [26]: 2 µg/mL (≈ 5.22 µM) | MIC [27]: 1 µg/mL (≈ 2.61 µM) | MIC [28]: 2 µg/mL (≈ 5.22 µM) | MIC [29]: 1 µg/mL (≈ 2.61 µM) | MIC [30]: 4 µg/mL (≈ 10.4 µM) | MIC [31]: 4 µg/mL (≈ 10.4 µM) | MIC [32]: 2 µg/mL (≈ 5.22 µM)

Structure (SMILES): CCCCCOc1cccc(CNc2ccc(F)c(C(N)=O)c2F)c1
IC50 [1]: 87 µM | MIC [2]: 50 µM (≈ 17.4 µg/mL) | Selectivity Index [3]: 2 | MIC [4]: > 64 µg/mL

Further molecules by falling MIC [2], results first:

MIC [2]: 50 µM (≈ 16.7 µg/mL) | MIC [4]: > 64 µg/mL
Structure (SMILES): CCCCOc1cccc(CNc2ccc(F)c(C(N)=O)c2F)c1
IC50 [1]: 99 µM | Selectivity Index [3]: 2

MIC [2]: 50 µM (≈ 19.4 µg/mL) | MIC [4]: > 64 µg/mL
Structure (SMILES): NC(=O)c1c(F)ccc(N(Cc2ccc(F)cc2)Cc2ccc(F)cc2)c1F
IC50 [1]: > 100 µM | Selectivity Index [3]: >2

MIC [2]: 50 µM (≈ 14.2 µg/mL) | MIC [4]: > 64 µg/mL
Structure (SMILES): CCCCCCCCNc1ccc(F)c(C(N)=O)c1F
IC50 [1]: > 100 µM | Selectivity Index [3]: >2

MIC [2]: 3.1 µM (≈ 0.968 µg/mL) | MIC [4]: > 64 µg/mL
Structure (SMILES): CCCCCCCCCN(C)c1ccc(F)c(C(N)=O)c1F
IC50 [1]: 60 µM | Selectivity Index [3]: 19

MIC [2]: 3.1 µM (≈ 0.928 µg/mL) | MIC [4]: > 64 µg/mL
Structure (SMILES): CCCCCCCCCOc1ccc(F)c(C(N)=O)c1F
IC50 [1]: 90 µM | Selectivity Index [3]: 29
